Calls of active or inactive are those of the source. The rule behind the calls is not given here.
Key:
Type in all cases: functional
Pseudomonas aeruginosa [1] = assay: Antibacterial activity against 5 x 10^5 CFU/mL Pseudomonas aeruginosa Boston 41501 ATCC 27853 after 72 hrs by CLSI M07-A8 broth microdilution method
In short: (§1)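 Broth microdilution in Mueller-Hinton broth at 37 °C. Serially diluted compound added in triplicate wells, then overnight culture diluted to about 5 × 10⁶ cfu/mL inoculum, giving 5 × 10⁵ cfu/well. Inoculum checked by serial dilution and plating. Plates incubated 72 h at 37 °C. MIC is the lowest concentration with no growth visible by eye. At least 3 repeats per organism.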

Staphylococcus aureus [2] = assay: Antibacterial activity against 5 x 10^5 CFU/mL Staphylococcus aureus subsp. aureus ATCC 29213 incubated for 72 hrs followed by growing of cells on trypticase soy agar plate for 24 hrs by CLSI M07-A8 broth microdilution method
In short: (§2)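 After the 72 h, 37 °C Mueller-Hinton microdilution (5 × 10⁵ cfu/well, triplicate wells), 100 µl from each triplicate set is plated on trypticase soy agar and incubated 24 h. MBC is the lowest concentration giving no colonies. At least 3 repeats per organism.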

Staphylococcus aureus [3] = assay: Antibacterial activity against 5 x 10^5 CFU/mL Staphylococcus aureus subsp. aureus ATCC 29213 after 72 hrs by CLSI M07-A8 broth microdilution method; in short: as §1
Enterococcus faecalis [4] = assay: Antibacterial activity against 2.5 x 10^6 CFU/mL Enterococcus faecalis ATCC 29212 assessed as time required for bacterial killing at 100 uM by microscopy based bacterial killing assay
Escherichia coli [5] = assay: Antibacterial activity against 2.5 x 10^6 CFU/mL Escherichia coli ATCC 25922 assessed as time required for bacterial killing at 100 uM by microscopy based bacterial killing assay
Escherichia coli [6] = assay: Antibacterial activity against 5 x 10^5 CFU/mL Escherichia coli ATCC 25922 after 72 hrs by CLSI M07-A8 broth microdilution method; in short: as §1
Pseudomonas aeruginosa [7] = assay: Antibacterial activity against 5 x 10^5 CFU/mL Pseudomonas aeruginosa Boston 41501 ATCC 27853 incubated for 72 hrs followed by growing of cells on trypticase soy agar plate for 24 hrs by CLSI M07-A8 broth microdilution method; in short: as §2
Enterococcus faecalis [8] = assay: Antibacterial activity against 5 x 10^5 CFU/mL Enterococcus faecalis ATCC 29212 incubated for 72 hrs followed by growing of cells on trypticase soy agar plate for 24 hrs by CLSI M07-A8 broth microdilution method; in short: as §2
Enterococcus faecalis [9] = assay: Antibacterial activity against 5 x 10^5 CFU/mL Enterococcus faecalis ATCC 29212 after 72 hrs by CLSI M07-A8 broth microdilution method; in short: as §1
Staphylococcus aureus [10] = assay: Antibacterial activity against 2.5 x 10^6 CFU/mL Staphylococcus aureus subsp. aureus ATCC 29213 assessed as time required for bacterial killing at 100 uM by microscopy based bacterial killing assay
Escherichia coli [11] = assay: Antibacterial activity against 5 x 10^5 CFU/mL Escherichia coli ATCC 25922 incubated for 72 hrs followed by growing of cells on trypticase soy agar plate for 24 hrs by CLSI M07-A8 broth microdilution method; in short: as §2

| Compound | MIC (Pseudomonas aeruginosa [1]; Boston 41501 ATCC 27853, 72 h) | MBC (Staphylococcus aureus [2]) | MIC (Staphylococcus aureus [3]; ATCC 29213, 72 h) | Activity (Enterococcus faecalis [4]) | Activity (Escherichia coli [5]) | MIC (Escherichia coli [6]; ATCC 25922, 72 h) | MBC (Pseudomonas aeruginosa [7]) | MBC (Enterococcus faecalis [8]) | MIC (Enterococcus faecalis [9]; ATCC 29212, 72 h) | Time (Staphylococcus aureus [10]) | MBC (Escherichia coli [11]) | Time (Escherichia coli [5]) | Time (Enterococcus faecalis [4]) | Activity (Staphylococcus aureus [10]) | MIC (Pseudomonas aeruginosa [1]) | MIC (Staphylococcus aureus [3]) | MIC (Escherichia coli [6]) | MIC (Enterococcus faecalis [9]) |
| --- | --- | --- | --- | --- | --- | --- | --- | --- | --- | --- | --- | --- | --- | --- | --- | --- | --- | --- |
| CCCCCCCCCCCCCCOc1c(C[N+](C)(C)C)cccc1C[N+](C)(C)C.[Br-].[Br-] | 500 µM | 16 µM | 16 µM | inactive | inactive | 125 µM | 500 µM | 50 µM | 50 µM | 48 h | 125 µM |  |  |  |  |  |  |  |
| CCCCCCCCCCCCCCCCOc1cc(C[N+](C)(C)C)ccc1C[N+](C)(C)C.[Br-].[Br-] | 125 µM | 16 µM | 16 µM | inactive |  | 63 µM | 125 µM | 50 µM | 50 µM | 24 h | 63 µM | 2 h |  |  |  |  |  |  |
| CCCCCCCCCCOc1ccc(C[N+](C)(C)C)cc1.[Br-] | 250 µM | 8 µM | 8 µM |  |  | 63 µM | 250 µM | 16 µM | 16 µM | 0.5 h | 63 µM | 0.5 h | 0.5 h |  |  |  |  |  |
| CCCCCCCCCCCCCCOc1ccc(C[N+](C)(C)C)cc1C[N+](C)(C)C.[Br-].[Br-] | 125 µM | 6 µM | 6 µM |  |  | 31 µM | 125 µM | 16 µM | 16 µM | 1 h | 31 µM | 1 h | 2 h |  |  |  |  |  |
| CCCCCCCCCCCCCCOc1cccc(C[N+](C)(C)C)c1C[N+](C)(C)C.[Br-].[Br-] | 125 µM | 6 µM | 6 µM |  |  | 63 µM | 125 µM | 31 µM | 31 µM | 1 h | 63 µM | 0.5 h | 24 h |  |  |  |  |  |
| CCCCCCCCCCCCCCOc1cc(C[N+](C)(C)C)ccc1C[N+](C)(C)C.[Br-].[Br-] | 250 µM | 16 µM | 16 µM |  |  | 63 µM | 250 µM | 31 µM | 31 µM | 48 h | 63 µM | 72 h | 48 h |  |  |  |  |  |
| CCCCCCCCCCCC[N+](C)(C)C | > 500 µM | 63 µM | 63 µM |  |  | 250 µM | > 500 µM | 125 µM | 125 µM |  | 250 µM |  |  |  |  |  |  |  |
| CCCCCCCCCCCCOS(=O)(=O)[O-].[Na+] [SODIUM LAURYL SULFATE] | > 500 µM | 250 µM | 250 µM |  |  | > 500 µM | > 500 µM | 500 µM | 500 µM |  | > 500 µM |  |  |  |  |  |  |  |
| CCCCCCCCCCCCCCCCOc1cc(C[N+](C)(C)C)cc(C[N+](C)(C)C)c1.[Br-].[Br-] | 125 µM | 8 µM | 8 µM |  |  | 63 µM | 125 µM | 31 µM | 31 µM | 0.25 h | 63 µM | 0.25 h | 0.25 h |  |  |  |  |  |
| CCCCCCCCCCCCCCOc1ccc(C[N+](C)(C)C)cc1.[Br-] | > 500 µM | 6 µM | 6 µM |  | inactive | > 500 µM | > 500 µM | 16 µM | 16 µM | 0.25 h | > 500 µM |  | 0.25 h |  |  |  |  |  |
| CCCCCCCCCCOc1cc(C[N+](C)(C)C)ccc1C[N+](C)(C)C | > 500 µM | 250 µM | 250 µM | inactive | inactive | > 500 µM | > 500 µM | 500 µM | 500 µM |  | > 500 µM |  |  | inactive |  |  |  |  |
| CCCCCCCCCCCCCCOc1cc(C[N+](C)(C)C)cc(C[N+](C)(C)C)c1.[Br-].[Br-] | 63 µM | 4 µM | 4 µM |  |  | 31 µM | 63 µM | 31 µM | 31 µM | 0.25 h | 31 µM | 1 h | 0.25 h |  |  |  |  |  |
| CCCCCCCCCCCCOc1cc(C[N+](C)(C)C)ccc1C[N+](C)(C)C | > 500 µM | 31 µM | 31 µM | inactive | inactive | 500 µM | > 500 µM | 125 µM | 125 µM |  | 500 µM |  |  | inactive |  |  |  |  |
| N,N,N-trimethylhexadecan-1-aminium bromide |  | 4 µM |  |  |  |  | > 500 µM | 4 µM |  |  | 63 µM |  |  |  | > 500 µM | 4 µM | 63 µM | 4 µM |
| CCCCCCCCCCCCCCCCCCOc1cc(C[N+](C)(C)C)ccc1C[N+](C)(C)C.[Br-].[Br-] | 250 µM | 16 µM | 16 µM |  |  | 63 µM | 250 µM | 31 µM | 31 µM | 0.25 h | 63 µM | 0.5 h | 0.25 h |  |  |  |  |  |

— ChEMBL document CHEMBL1817666, “Bicephalic amphiphile architecture affects antibacterial activity” (2011)
